Experimental findings from ChEMBL document CHEMBL4376893, “Identification of Psychoplastogenic N,N-Dimethylaminoisotryptamine (isoDMT) Analogues through Structure-Activity Relationship Studies” (2020) are described below.

Activity calls are given as the source filed them. The calls are words filed in the database; no cut-off is given here.

Assay [1] relates to Cortical neurone. The experiment in a line: Induction of dendritogenesis in Sprague-Dawley rat cortical neurons assessed as increase in dendritic arbor complex at 1 nM after 1 hr supplemented with fresh neurobasal medium measured after 71 hrs by Alexa Fluor 488 dye based imaging analysis. In kind it is functional, cell-based. The gist of the method: (§1)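 Cortical neurons from timed-pregnant Sprague Dawley rats, about 15,000 cells/well in B27 Neurobasal. On DIV3, dosed 1 h at 0.1% DMSO (10 μM standard; 10 pM–10 μM in concentration-response runs), then medium replaced and grown 71 h. PFA-fixed, MAP2 immunostained with Alexa Fluor 488 secondary, 20x imaging. Blinded Sholl analysis, Nmax = maximum crossings; ≥6 wells over 2 plates from independent dams.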

For a further assay, the species on record is Danio rerio. The assay can be described thus: Induction of acute behavioural changes in wild type zebrafish Singapore at 7 days post-fertilization stage after 1 hr by imaging analysis. In kind it is functional. The gist of the method: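 Wild-type Singapore larvae at 7 dpf, 8 per well in 300 μL egg water, rested 1 h at RT. DMSO stocks added (0.4% DMSO), then 1 h RT incubation. After 5 min dark acclimation, a 17-min acoustic/visual stimulus battery was run under IR video. Locomotion was taken as changed pixels. Random-forest out-of-bag accuracy versus vehicle wells was used, n = 21 wells.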

Assay [2] has as its system Mus musculus. The assay can be described thus: Induction of head-twitch response in iv dosed C57BL/6J mouse assessed as reduction in hallucinogenic potential measured after 20 mins. In kind it is functional, organism-based.
Assay [3] concerns the target 5-hydroxytryptamine receptor 2A (Rattus norvegicus) (UniProt P14842). The conditions noted are these: Sprague-Dawley, 1 uM.
The test system of assay [4] is Cortical neurone. The assay can be described thus: Induction of dendritogenesis in Sprague-Dawley rat cortical neurons assessed as dendritic arbor complexity at 10 uM after 1 hr supplemented with fresh neurobasal medium measured after 71 hrs by Alexa Fluor 488 dye based imaging analysis. In kind it is functional, cell-based. The essentials:
as §1

In assay [5] the test system is Mus musculus. The assay can be described thus: Induction of head-twitch response in C57BL/6J mouse assessed as reduction in hallucinogenic potential at 1 to 50 mg/kg, iv measured after 20 mins. It is filed as functional, organism-based.

Chain of 5-hydroxytryptamine receptor 2A (Rattus norvegicus) (P14842 whole entry): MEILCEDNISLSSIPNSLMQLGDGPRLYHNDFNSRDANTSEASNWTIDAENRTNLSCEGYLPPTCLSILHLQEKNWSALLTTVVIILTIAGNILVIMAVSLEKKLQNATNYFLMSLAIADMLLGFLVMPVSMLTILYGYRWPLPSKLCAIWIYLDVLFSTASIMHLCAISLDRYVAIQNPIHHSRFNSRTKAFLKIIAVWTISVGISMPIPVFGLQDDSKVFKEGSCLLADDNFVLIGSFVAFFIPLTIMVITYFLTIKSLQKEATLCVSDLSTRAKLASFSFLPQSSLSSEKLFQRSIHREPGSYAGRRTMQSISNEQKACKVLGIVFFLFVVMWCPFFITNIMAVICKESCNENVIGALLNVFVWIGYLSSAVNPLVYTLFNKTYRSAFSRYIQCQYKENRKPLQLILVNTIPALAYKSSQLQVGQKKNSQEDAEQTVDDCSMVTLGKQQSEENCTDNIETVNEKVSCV

On to `COc1ccc2[nH]cc(CCN(C)C)c2c1` [MEBUFOTENIN], for which the result in the assay with Cortical neurone [1] was Active. In the assay listed under Danio rerio, the Activity entry is “Dose-dependent effect” and the ECmax was found to be 200 µM. In the assay with Mus musculus [2], the Activity entry is “Dose-dependent effect”. For the same compound, the inhibition result in assay [3] is “Active”.
In the case of `CN(C)C(=O)Cn1ccc2ccccc21`, the outcome in the assay on Cortical neurone [4] was inactive.
On to `COc1ccc2c(CCN(C)C)c[nH]c2c1`, for which the outcome in the assay with Mus musculus [5] was inactive. Further, in the assay listed under Danio rerio, the Activity result was “Dose-dependent effect” and the ECmax was determined as 200 µM.
In the case of `CN(C)CCn1ccc2c(F)cccc21`, the outcome in the assay on Cortical neurone [4] was inactive.
For `CN(C)CCn1ccc2ccc(F)cc21`, the outcome with Cortical neurone [4] was Active.
As for `CN(C)CCn1ccc2ccccc21`, the outcome in the assay with Cortical neurone [4] was Active.
Still for that read-out and setting: under `CC(C)CCn1ccc2ccccc21` stands “inactive”.
`COc1ccc2c(ccn2CCN(C)C)c1.O=C(O)/C=C/C(=O)O`: the outcome in the assay with Mus musculus [5] was inactive. Further, in the assay with Cortical neurone [4], the result was Active. Further, in the assay listed under Danio rerio, the Activity result is “Dose-dependent effect” and the ECmax was found to be 200 µM.
In the case of `CN(C)CCn1cccc1`, the result in the assay on Cortical neurone [4] was Active.
Same read-out and setting: as for `CN(C)CCn1c2ccccc2c2ccccc21`, the entry is “Active”; as for `CN(C)CCn1cnc2ccccc21`, “Active”; as for `CN(C)CCn1ccc2ccc(OCc3ccccc3)cc21`, “Active”.
Take `CN(C)CCn1ccc2c(OCc3ccccc3)cccc21`: in the assay with Cortical neurone [4], the result was inactive.
With `COc1ccc2ccn(CCN(C)C)c2c1`, the outcome in the assay on Mus musculus [5] and in the assay on Cortical neurone [4] was Active. For the same compound, the Activity result in the assay listed under Danio rerio is “Dose-dependent effect”. Besides, the ECmax in the assay filed under Danio rerio amounted to 200 µM.
Consider `CN(C)CCn1ccc2cccc(F)c21`, for which the result in the assay with Cortical neurone [4] was Active.
The same measure, in the same setting: as for `COc1cccc2ccn(CCN(C)C)c12`, the entry is “Active”; as for `CN(C)CCn1ccc2cc(OCc3ccccc3)ccc21`, “Active”.
The same measure, in the same setting: as for `CN(C)CCn1ccc2cccc(OCc3ccccc3)c21`, the entry is “Active”; as for `CN(C)CCc1cn(C)c2ccccc12`, “Active”.
Still for that read-out and setting: as for `COc1cccc2c1ccn2CCN(C)C`, the entry is “inactive”.
Consider `CN(C)CCc1c[nH]c2ccccc12`, for which the result in the assay on Cortical neurone [1] and in the assay on Cortical neurone [4] was Active.
In the case of `CNC1(c2ccccc2Cl)CCCCC1=O` (stereo unspecified), in the assay with Cortical neurone [1], the outcome was Active.
As for `CN(C)CCn1ccc2cc(F)ccc21`, in the assay with Cortical neurone [4], the result was Active.
